In ChEMBL document CHEMBL1125365, “Acyl-CoA:cholesterol O-acyl transferase (ACAT) inhibitors. 1. 2-(Alkylthio)-4,5-diphenyl-1H-imidazoles as potent inhibitors of ACAT” (J Med Chem, 1992):

Experiments:
[1] = target: T1, Sterol O-acyltransferase 1 (Rattus norvegicus) (UniProt O70536); experiment: Tested in vitro for acyl coenzyme A:cholesterol acyltransferase (ACAT) activity in rat liver microsome at a concentration of 1 micro g/mL; assay type: microsomes
T1 sequence (whole entry): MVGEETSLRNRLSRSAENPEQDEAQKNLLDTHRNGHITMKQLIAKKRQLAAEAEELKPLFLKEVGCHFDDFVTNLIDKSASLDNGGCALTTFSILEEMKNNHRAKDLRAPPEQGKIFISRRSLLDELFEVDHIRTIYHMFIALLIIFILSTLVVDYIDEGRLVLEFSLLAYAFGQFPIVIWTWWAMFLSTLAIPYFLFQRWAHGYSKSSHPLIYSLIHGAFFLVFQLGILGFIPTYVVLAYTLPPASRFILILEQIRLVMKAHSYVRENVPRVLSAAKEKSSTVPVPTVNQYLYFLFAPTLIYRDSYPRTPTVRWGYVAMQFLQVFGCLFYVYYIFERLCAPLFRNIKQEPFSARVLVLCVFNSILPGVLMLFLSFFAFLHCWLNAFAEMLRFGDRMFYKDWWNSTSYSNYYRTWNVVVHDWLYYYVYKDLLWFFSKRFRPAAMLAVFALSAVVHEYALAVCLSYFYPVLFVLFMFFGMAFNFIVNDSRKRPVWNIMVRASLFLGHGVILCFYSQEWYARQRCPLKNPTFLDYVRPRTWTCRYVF
How it was run: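 Enzyme source was hepatic microsomes from cholesterol-fed rats, 60 μg microsomal protein per reaction, with 90 μM radiolabeled oleoyl-CoA. Cholesterol ester formed was separated by TLC and quantified by scintillation counting. Compounds were tested at a single fixed concentration of 1 or 10 μg/mL, and results were given as percent inhibition of enzyme activity.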

[2] = target: T2, Sterol O-acyltransferase 1 (Rattus norvegicus, UniProt O70536); experiment: Inhibition of acyl coenzyme A:cholesterol acyltransferase (ACAT) activity in rat liver microsome; assay type: microsomes
T2 sequence (O70536 whole entry): T1 sequence (whole entry)
How it was run: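 The assay used rat hepatic microsomes from cholesterol-fed animals (60 μg protein) and 90 μM radiolabeled oleoyl-CoA. Cholesterol ester product was resolved by TLC and counted by scintillation. IC50 was the concentration inhibiting 50% of enzyme activity.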

[3] = system: Rattus norvegicus; experiment: Tested in vivo for anti-hypercholesterolaemic activity in male Sprague-Dawley rat.; assay type: functional
How it was run: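 Compound was given at 0.03% w/w in the diet (about 30 mg/kg/day). Basal-diet rats (n = 4) gave a baseline that was subtracted. Plasma cholesterol was measured enzymatically, and the result was expressed as percent change versus undosed controls.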

[4] = target: T1, Sterol O-acyltransferase 1 (Rattus norvegicus); experiment: Tested in vitro for Acyl coenzyme A:cholesterol acyltransferase (ACAT) activity in rat liver microsome at a concentration of 1 micro g/mL

For `CC1(C)CC(=O)OC(CSc2nc(-c3ccccc3)c(-c3ccccc3)[nH]2)C1` (centres undefined), the inhibition [1] was 94%, the IC50 [2] was 100 nM and the Change [3] was -17%.
Compound `CO[C@]1(C)C[C@H](O)C[C@@H](CSc2nc(-c3ccccc3)c(-c3ccccc3)[nH]2)O1` has an inhibition [4] of 85%.
Work on `c1ccc(-c2nc(SCC3OCCO3)[nH]c2-c2ccccc2)cc1` yielded an inhibition [1] of 98%, an IC50 [2] of 530 nM and a Change [3] of -29%.
`c1ccc(-c2nc(SCC3CCCCC3)[nH]c2-c2ccccc2)cc1` was tested, and the inhibition [1] was 95%, the IC50 [2] was 100 nM and the Change [3] was -92%.
Work on `CCOC(CCSc1nc(-c2ccccc2)c(-c2ccccc2)[nH]1)OCC` yielded an inhibition [1] of 95%, an IC50 [2] of 69 nM and a Change [3] of 4%.
`c1ccc(-c2nc(SCC3CCCCO3)[nH]c2-c2ccccc2)cc1` (centres undefined) gave an inhibition [1] of 92%, an IC50 [2] of 210 nM and a Change [3] of -38%.
`c1ccc(-c2nc(SCCCC3OCCCO3)[nH]c2-c2ccccc2)cc1` was tested, and the inhibition [1] was 96%, the IC50 [2] was 47 nM and the Change [3] was -57%.
